# Laboratory results published in publication PMC6323139 (Bioorganic & medicinal chemistry, 2017).
# “Also recorded” adds a separate entry of the source.
# Columns and labels:
# Type in all cases: biochemical
# MIF [1] = molecular target: T1, MIF (Homo sapiens, UniProt P14174); test: Dilution experiment; conditions: MIF 34 μM with 125 μM inhibitor, diluted 100x in substrate solution
# T1 sequence (P14174 2-115 limits assumed): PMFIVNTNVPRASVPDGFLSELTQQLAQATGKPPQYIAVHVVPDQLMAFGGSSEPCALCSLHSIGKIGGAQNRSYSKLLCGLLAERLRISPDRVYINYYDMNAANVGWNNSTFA
# Summary of the method: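 Recombinant His-tagged MIF, purified on His-Trap resin, was premixed at 34 µM with 125 µM test compound in 5% DMSO. The mix was diluted 100-fold into boric acid containing 0.5 mM 4-HPP. The 4-HPP stock was made in 50 mM ammonium acetate pH 6.0 and equilibrated overnight at room temperature. Enol-borate absorbance at 306 nm was plotted against time. The control used 5% DMSO without inhibitor.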
# MIF [2] = molecular target: T1, MIF; test: Enzyme kinetic evaluation at increasing 4-HPP concentrations; conditions: concluded from Vmax app. and Khalf app.
# Summary of the method: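 Initial velocities were taken from the linear slope of absorbance at 306 nm. Conditions were His-tagged recombinant MIF at 340 nM in boric acid pH 6.2, with 4-HPP at 0–2.56 mM (1.25× dilutions) and test compound at 0, 6.25 or 12.5 µM in 5% DMSO. Velocity versus substrate was fitted to an allosteric sigmoidal model, giving Vmax app., Hill slope and Kprime app. Khalf app. was calculated from Kprime and the Hill slope.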
# MIF [3] = molecular target: T1, MIF; test: Preincubation assay; conditions: for Reversibility of inhibition: concluded from preincubation and dilution experiments; for Change in IC50 between preincubation times: preincubated with MIF (340 nM) for 2 or 40 min, inhibitor 125–0 μM
# Summary of the method: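 His-tagged MIF (340 nM final, in boric acid pH 6.2) was preincubated 2 or 40 min with test compound (125–0 µM, 1.6-fold series, 5% DMSO). 0.5 mM 4-HPP (equilibrated overnight in ammonium acetate pH 6.0) was added, A306 followed, and IC50 curves made. For dilution, 34 µM MIF plus 125 µM compound was diluted 100-fold into 4-HPP/boric acid, with a DMSO-only control and absorbance tracked.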
Structure (SMILES),MIF enzyme activity after dilution of the enzyme-inhibitor mixture (MIF [1]),Mechanism of inhibition (competition with substrate 4-HPP) (MIF [2]),Reversibility of inhibition (MIF [3]),Change in IC50 between preincubation times (MIF [3])
CCCCCCCCCCCCN1C(=O)CC2C(=C(N)Oc3ccccc32)C1=O (stereo not drawn) [Compound 10],activity of MIF could be recovered after dilution; also recorded: Diluting the inhibitor recovered the enzyme activity,no direct competition between the substrate 4-HPP and the inhibitor; also recorded: does not bind in direct competition with the substrate 4-HPP,reversible inhibitors,No difference in IC50; also recorded: No significant change in IC50 value
Cc1ccc2c(c1)OC(N)=C1C(=O)N(CCc3c[nH]c4ccccc34)C(=O)CC12 (stereo not drawn) [Compound 17],–,–,reversible inhibitors,No difference in IC50
